In ChEMBL document CHEMBL1811913, “Trimethoxy-chalcone derivatives inhibit growth of Leishmania braziliensis: synthesis, biological evaluation, molecular modeling and structure-activity relationship (SAR)” (Bioorg Med Chem, 2011):
Activity calls are given as the source filed them. The rule behind the calls is not given here.

Key:
[1] = target: T1, Nitric oxide synthase, inducible (Mus musculus) (UniProt P29477); experiment: Inhibition of iNOS-mediated LPS-induced nitric oxide production in mouse RAW264.7 cells; type: cell-based
T1 sequence (whole entry): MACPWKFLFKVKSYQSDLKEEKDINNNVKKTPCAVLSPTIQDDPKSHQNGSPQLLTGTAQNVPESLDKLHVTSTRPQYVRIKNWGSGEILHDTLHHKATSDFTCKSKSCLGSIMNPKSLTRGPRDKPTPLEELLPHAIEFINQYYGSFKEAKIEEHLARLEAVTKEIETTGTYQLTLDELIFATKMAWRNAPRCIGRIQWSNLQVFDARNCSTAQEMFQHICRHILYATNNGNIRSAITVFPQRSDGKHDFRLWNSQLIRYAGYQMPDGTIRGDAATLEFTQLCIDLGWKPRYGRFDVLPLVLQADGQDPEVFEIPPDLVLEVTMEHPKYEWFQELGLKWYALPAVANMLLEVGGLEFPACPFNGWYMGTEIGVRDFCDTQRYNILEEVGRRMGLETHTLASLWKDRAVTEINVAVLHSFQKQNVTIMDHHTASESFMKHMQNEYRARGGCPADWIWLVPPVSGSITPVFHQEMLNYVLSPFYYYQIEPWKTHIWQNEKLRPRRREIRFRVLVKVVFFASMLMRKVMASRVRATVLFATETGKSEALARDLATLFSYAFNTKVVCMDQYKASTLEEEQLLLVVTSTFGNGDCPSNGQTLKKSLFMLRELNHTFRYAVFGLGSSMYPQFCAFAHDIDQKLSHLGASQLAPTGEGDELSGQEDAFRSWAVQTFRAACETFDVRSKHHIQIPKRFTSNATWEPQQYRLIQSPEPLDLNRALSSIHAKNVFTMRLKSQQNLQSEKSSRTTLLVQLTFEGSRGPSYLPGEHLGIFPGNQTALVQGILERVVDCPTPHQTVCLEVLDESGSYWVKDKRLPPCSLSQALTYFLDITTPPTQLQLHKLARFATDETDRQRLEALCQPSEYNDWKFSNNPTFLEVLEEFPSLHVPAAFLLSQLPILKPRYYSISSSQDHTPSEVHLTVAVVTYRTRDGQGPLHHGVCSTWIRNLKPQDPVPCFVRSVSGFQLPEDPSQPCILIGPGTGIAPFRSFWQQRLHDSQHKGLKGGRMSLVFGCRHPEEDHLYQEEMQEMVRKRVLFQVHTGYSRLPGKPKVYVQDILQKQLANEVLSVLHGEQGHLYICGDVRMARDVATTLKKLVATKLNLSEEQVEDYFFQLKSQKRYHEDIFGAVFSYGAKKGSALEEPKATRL

Leishmania braziliensis [2] = experiment: Antileishmanial activity against promastigotes form of Leishmania braziliensis MHOM/BR/75/M2904 after 72 hrs; type: functional; details: MHOM/BR/75/M2904, 72 h
In short: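 5.0 × 10^6 promastigotes/mL were exposed to 500, 100, 50, 25, 10, 5 and 1 (DMSO ≤1% final) at 28 °C for 72 h, and living parasites were counted in a Neubauer chamber. IC50 came from linear regression, mean ± standard error of three independent experiments.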

[3] = Selectivity index, ratio of CC50 for african green monkey Vero cells to IC50 for promastigotes form of Leishmania braziliensis MHOM/BR/75/M2904; type: functional
[4] = Cytotoxicity against african green monkey Vero cells after 72 hrs; type: cell-based; details: chlorocebus sabaeus
Vero = experiment: Cytotoxicity against african green monkey Vero cells at 50 uM after 72 hrs; type: cell-based; details: chlorocebus sabaeus
Leishmania braziliensis [5] = experiment: Antileishmanial activity against promastigotes form of Leishmania braziliensis MHOM/BR/75/M2904 at 50 uM after 72 hrs; type: functional

inhibition [1] | IC50 (Leishmania braziliensis [2]) [µM] | SMILES | Ratio CC50/IC50 [3] | CC50 at 72 h [4] [µM] | Activity (Vero) | inhibition (Leishmania braziliensis [5])
Active |  | COc1cc(OC)c(C(=O)/C=C/c2ccccc2Cl)c(OC)c1 |  |  |  | 
 | 12.8 | COc1cc(OC)c(C(=O)/C=C/c2ccccc2)cc1OC | 30.6 | 392 |  | 
 | 194 | COc1cc(O)c(C(=O)/C=C/c2cccc(Cl)c2)c(OC)c1 | 1.8 | 341 |  | 
 | 6 | N=C(N)c1ccc(OCCCCCOc2ccc(C(=N)N)cc2)cc1 [PENTAMIDINE] |  |  |  | 
 | 148 | COc1cc(OC)c(C(=O)/C=C/c2ccc(Cl)c(Cl)c2)cc1OC | 6.1 | 906 |  | 
 | 29.7 | COc1cc(OC)c(C(=O)/C=C/c2ccc(Cl)cc2)cc1OC | 9.4 | 279 |  | 
 |  | COc1cc(OC)c(C(=O)/C=C/c2ccc3c(c2)OCO3)c(OC)c1 |  |  | Non-toxic | inactive
 | 14 | COc1cccc(/C=C/C(=O)c2cc(OC)c(OC)cc2OC)c1 | 21.1 | 295 |  | 
 |  | COc1cc(OC)c(C(=O)/C=C/c2ccccc2Cl)cc1OC |  |  | Non-toxic | inactive
 | 15.4 | COc1cc(OC)c(C(=O)/C=C/c2cccc(Cl)c2)cc1OC | 24.8 | 382 |  | 
